Source: ChEMBL document CHEMBL4354840, “Discovery of a Small Side Cavity in Sphingosine Kinase 2 that Enhances Inhibitor Potency and Selectivity” (J Med Chem, 2020)
Active and inactive are the calls of the source. The rule behind the calls is not given here.

Experiments:
[1] = biological target: T1, Sphingosine kinase 2 (Homo sapiens) (UniProt Q9NRA0); experiment: Inhibition of recombinant human SphK2 transfected in HEK293T cells at 0.3 uM using D-erythro-sphingosine as substrate incubated for 20 mins in presence of [gamma32P]-ATP by liquid scintillation counting method relative to control; type: cell-based
T1 sequence (whole entry): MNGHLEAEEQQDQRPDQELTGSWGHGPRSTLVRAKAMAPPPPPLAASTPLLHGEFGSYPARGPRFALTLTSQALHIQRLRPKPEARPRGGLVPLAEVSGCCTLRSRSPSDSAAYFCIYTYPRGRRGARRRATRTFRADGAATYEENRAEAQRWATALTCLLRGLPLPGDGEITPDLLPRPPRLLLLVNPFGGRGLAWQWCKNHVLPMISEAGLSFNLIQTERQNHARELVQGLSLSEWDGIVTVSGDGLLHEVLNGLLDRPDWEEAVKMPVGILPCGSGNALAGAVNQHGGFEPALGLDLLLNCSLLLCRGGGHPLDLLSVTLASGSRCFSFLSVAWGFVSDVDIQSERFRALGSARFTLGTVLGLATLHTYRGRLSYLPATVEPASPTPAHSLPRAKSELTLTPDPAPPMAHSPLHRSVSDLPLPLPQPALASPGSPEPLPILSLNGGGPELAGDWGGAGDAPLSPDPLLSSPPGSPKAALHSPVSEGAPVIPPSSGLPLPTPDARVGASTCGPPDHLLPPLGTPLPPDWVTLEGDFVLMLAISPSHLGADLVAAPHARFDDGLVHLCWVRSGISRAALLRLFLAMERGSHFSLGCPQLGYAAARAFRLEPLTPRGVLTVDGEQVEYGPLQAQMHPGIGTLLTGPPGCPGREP
How it was run: (§1)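 Human SphK2 recombinant protein isolated from cell lysate. Reaction contained 10 μM sphingosine and 250 μM γ-[32P]ATP, with or without inhibitor. Product was read by scintillation counting. Activity is expressed as % of the no-inhibitor control. Compounds were tested at 1.0 and 0.3 μM in triplicate.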

[2] = biological target: T1, Sphingosine kinase 2 (Homo sapiens); experiment: Inhibition of recombinant human SphK2 transfected in HEK293T cells at 1 uM using D-erythro-sphingosine as substrate incubated for 20 mins in presence of [gamma32P]-ATP by liquid scintillation counting method relative to control; how it was run: as §1
Sphingosine kinase 2 [3] = biological target: T2, Sphingosine kinase 2 (Homo sapiens, UniProt Q9NRA0); experiment: Inhibition of recombinant human SphK2 expressed in baculovirus infected Sf9 cells assessed as decrease in [33P]S1P production using varying level of D-erythro-sphingosine as substrate in presence of [gamma33P]-ATP by scintillation proximity assay
T2 sequence (Q9NRA0 whole entry): T1 sequence (whole entry)

Mus musculus [4] = experiment: In vivo inhibition of SphK2 in C57BL/6 mouse assessed as Cmax required for two-fold increase in sphingosine-1-phosphate level in blood at 10 mg/kg, ip administered as single dose measured after 4 hrs by LC-MS/MS analysis; type: functional, organism-based; design: dose 10 mg/kg
How it was run: (§2)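 Male C57BL/6 mice, 8–10 weeks old, received a single i.p. dose of vehicle or 10 mg/kg inhibitor in 2% hydroxypropyl-β-cyclodextrin. Retro-orbital whole blood was taken at 0.5, 1, 2, 4, 6 and 8 h. 10 μL of blood was analysed by LC/MS for S1P and compound. Groups were compared to vehicle by unpaired t-test.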

Mus musculus [5] = experiment: In vivo inhibition of SphK2 in C57BL/6 mouse assessed as increase in sphingosine-1-phosphate level in blood at 10 mg/kg, ip administered as single dose and measured at 4 hrs post-treatment by LC-MS/MS analysis relative to control; type: functional
How it was run: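 Male C57BL/6 mice, 8–10 weeks old, given one i.p. injection of 10 mg/kg or vehicle (2% hydroxypropyl-β-cyclodextrin). Whole blood taken from the retro-orbital sinus at 0.5, 1, 2, 4, 6 and 8 h. 10 μL of blood processed for S1P by LC-MS/MS. S1P compared with vehicle-injected controls by unpaired t-test.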

Mus musculus [6] = experiment: In vivo inhibition of SphK2 in C57BL/6 mouse assessed as increase in sphingosine-1-phosphate level in blood at 10 mg/kg, ip administered as single dose and measured upto 6 hrs post-treatment by LC-MS/MS analysis; type: functional, organism-based; how it was run: as §2
Saccharomyces cerevisiae = experiment: Toxicity against Saccharomyces cerevisiae KYA1 assessed as cell death at >3 uM incubated for 24 to 48 hrs; type: organism-based; conditions: in vivo
Rattus norvegicus = experiment: Decrease in sphingosine-1-phosphate level in rat blood at 10 mg/kg relative to control; type: functional
Sphingosine kinase 2 [7] = biological target: T3, Sphingosine kinase 2 (Mus musculus, UniProt Q9JIA7); experiment: Inhibition of recombinant mouse SphK2 expressed in baculovirus infected Sf9 insect cells using D-erythro-sphingosine as substrate measured after 30 mins in presence of [gamma32P]-ATP by liquid scintillation counting method
T3 sequence (Q9JIA7 whole entry): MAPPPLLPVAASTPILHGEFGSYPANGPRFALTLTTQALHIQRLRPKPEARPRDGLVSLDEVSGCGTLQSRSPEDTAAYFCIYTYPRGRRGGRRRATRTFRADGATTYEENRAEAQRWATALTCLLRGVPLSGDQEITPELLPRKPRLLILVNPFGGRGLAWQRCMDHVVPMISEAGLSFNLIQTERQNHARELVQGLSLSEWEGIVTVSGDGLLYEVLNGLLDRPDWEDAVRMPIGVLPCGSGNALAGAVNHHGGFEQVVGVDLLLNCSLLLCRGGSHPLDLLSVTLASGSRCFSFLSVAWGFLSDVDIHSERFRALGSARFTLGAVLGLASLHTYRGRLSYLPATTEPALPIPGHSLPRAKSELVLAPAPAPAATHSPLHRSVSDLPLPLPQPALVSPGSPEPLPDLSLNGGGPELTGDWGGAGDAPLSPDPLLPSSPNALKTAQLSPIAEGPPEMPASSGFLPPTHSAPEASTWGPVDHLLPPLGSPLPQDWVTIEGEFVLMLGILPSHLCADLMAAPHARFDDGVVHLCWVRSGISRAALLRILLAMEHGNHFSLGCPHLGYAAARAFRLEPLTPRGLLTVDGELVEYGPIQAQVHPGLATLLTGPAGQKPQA

SMILES | inhibition [1] [%] | also measured
N=C(N)N1CCC[C@H]1c1nc(-c2ccc(OCc3ccc(C(F)(F)F)cc3)c(-c3ccncc3)c2)no1 | 8 | –
N=C(N)N1CCC[C@H]1c1nc(-c2ccc(OCc3ccc(C(F)(F)F)cc3)cc2C(F)(F)F)no1 | 35 | –
N=C(N)N1CCC[C@H]1c1nc(-c2ccc(OCc3ccc(C(F)(F)F)cc3)c(-c3ccccc3)c2)no1 | 28 | –
N=C(N)N1CCC[C@H]1c1nc(-c2ccc(OCc3ccc(C(F)(F)F)cc3)c(-c3ccc(F)cc3)c2)no1 | 31 | –
N=C(N)N1CCC[C@H]1c1nc(-c2ccc(OCc3ccc(C(F)(F)F)cc3)cc2Cl)no1 | 40 | –
Cc1cc(-c2noc([C@@H]3CCCN3C(=N)N)n2)cc(C)c1OCc1ccc(C(F)(F)F)cc1 | 23 | –
N=C(N)N1CCC[C@H]1c1nc(-c2ccc(OCc3ccc(C(F)(F)F)cc3)c(-c3ccc(C(F)(F)F)cc3)c2)no1 | 12 | –
CCCCCCCCc1ccc(-c2noc(C[C@@H]3CCCN3C(=N)N)n2)cc1 | – | inhibition in vivo at 10 mg/kg (Rattus norvegicus): 80%
CCCCCCCCOc1ccc(-c2noc([C@@H]3CCCN3C(=N)N)n2)cc1 | 3 | inhibition [2]: 8%
CCCCCCCCOc1ccc(-c2noc([C@@H]3CCCN3C(=N)N)n2)cc1C(F)(F)F | – | Ki (Sphingosine kinase 2 [7]): 400 nM

Continued, in another order:

inhibition [1] [%] | SMILES | also measured
33 | N=C(N)N1CCC[C@H]1c1nc(-c2ccc(OCc3ccc(C(F)(F)F)cc3)c([N+](=O)[O-])c2)no1 | –
2 | N=C(N)N1CCC[C@H]1c1nc(-c2ccc(OCc3ccc(C(F)(F)F)cc3)cc2)no1 | –
65 | Cl.N=C(N)N1CCC[C@H]1c1nc(-c2ccc(OCc3ccc(C(F)(F)F)cc3)c(C(F)(F)F)c2)no1 | inhibition [2]: 77%; Ki (Sphingosine kinase 2 [3]): 89 nM; Cmax (Mus musculus [4]): 8 µM; fold change (FC) (Mus musculus [5]): 2; inhibition (Mus musculus [6]): Active; Activity (Saccharomyces cerevisiae): Toxic
15 | COc1cc(-c2noc([C@@H]3CCCN3C(=N)N)n2)ccc1OCc1ccc(C(F)(F)F)cc1 | –
33 | N=C(N)N1CCC[C@H]1c1nc(-c2ccc(OCc3ccc(C(F)(F)F)cc3)c(Cl)c2)no1 | –
66 | CC(C)(C)c1cc(-c2noc([C@@H]3CCCN3C(=N)N)n2)ccc1OCc1ccc(C(F)(F)F)cc1.Cl | Ki (Sphingosine kinase 2 [3]): 197 nM; Activity (Saccharomyces cerevisiae): Toxic
3 | Cc1cc(-c2noc([C@@H]3CCCN3C(=N)N)n2)ccc1OCc1ccc(C(F)(F)F)cc1 | –
67 | CC(C)c1cc(-c2noc([C@@H]3CCCN3C(=N)N)n2)ccc1OCc1ccc(C(F)(F)F)cc1.Cl | Ki (Sphingosine kinase 2 [3]): 192 nM; Activity (Saccharomyces cerevisiae): Toxic
24 | N=C(N)N1CCC[C@H]1c1nc(-c2ccc(OCc3ccc(C(F)(F)F)cc3)c(Br)c2)no1 | –
23 | N=C(N)N1CCC[C@H]1c1nc(-c2ccc(OCc3ccc(C(F)(F)F)cc3)c(F)c2)no1 | –
60 | CCCc1cc(-c2noc([C@@H]3CCCN3C(=N)N)n2)ccc1OCc1ccc(C(F)(F)F)cc1.Cl | Ki (Sphingosine kinase 2 [3]): 201 nM; Activity (Saccharomyces cerevisiae): Toxic
42 | CCc1cc(-c2noc([C@@H]3CCCN3C(=N)N)n2)ccc1OCc1ccc(C(F)(F)F)cc1.Cl | Activity (Saccharomyces cerevisiae): Toxic
52 | Cl.N=C(N)N1CCC[C@H]1c1nc(-c2ccc(OCc3ccc(C(F)(F)F)cc3)c(C3CC3)c2)no1 | Ki (Sphingosine kinase 2 [3]): 186 nM; Activity (Saccharomyces cerevisiae): Toxic
59 | C=CCc1cc(-c2noc([C@@H]3CCCN3C(=N)N)n2)ccc1OCc1ccc(C(F)(F)F)cc1.Cl | Activity (Saccharomyces cerevisiae): Toxic
